Assay [1] has as its system Staphylococcus aureus. Briefly: Antimicrobial activity against Staphylococcus aureus RN450 transfected with plasmid SI-1941 bearing antisense to FabF assessed as drug level at which a zone formation after 18 hrs. Format: functional. The procedure, abridged:
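Agar two-plate differential sensitivity assay: S. aureus RN450 carrying fabF antisense plasmid, with a vector-only control strain. Overnight LB cultures with 34 µg/mL chloramphenicol at 37 °C were inoculated 1:1000 (of OD 3.0) into LB agar with 0.2% glucose and 15 µg/mL chloramphenicol, plus 50 mM xylose for the antisense strain only. Samples were added to wells and incubated 18 h at 37 °C. MDC is the lowest 2-fold dilution giving a zone in the sensitive strain with a 5 mm zone differential over the control strain.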

Assay [2] is described as follows: Inhibition of Staphylococcus aureus FAS2. The method, boiled down:
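Partially purified S. aureus protein containing all FAS enzymes (1.26 µg) was preincubated 20 min at room temperature with serial dilutions of compound. Reactions were started with [2-14C]malonyl-CoA (4 µM final), run 90 min at 37 °C, stopped with perchloric acid, and read by scintillation in phospholipid-coated flash plates. IC50 was determined.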

Assay [3] concerns Staphylococcus aureus. Briefly: Antimicrobial activity against Staphylococcus aureus MB2865 after 20 hrs. The assay is classed as functional. The method, boiled down:
(§1)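 MIC determination: cells inoculated at 10^5 CFU/mL, incubated at 37 °C for 20 h with 2-fold serial dilutions of compound in growth medium; MIC taken as lowest concentration inhibiting growth.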

Assay [4] has as its system Enterococcus faecium. Briefly: Antimicrobial activity against vancomycin-resistant Enterococcus faecium CL5791 after 20 hrs. Format: functional. The method, boiled down:
as §1

Assay [5] concerns Staphylococcus aureus. The assay can be described thus: Antimicrobial activity against methicillin-resistant Staphylococcus aureus COL after 20 hrs. The assay is classed as functional. The method, boiled down: as §1
Assay [6] has as its system Escherichia coli. The assay can be described thus: Antimicrobial activity against envA transfected Escherichia coli after 20 hrs. Format: functional. The procedure, abridged:
(§2)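 Broth MIC: cells at 10^5 CFU/mL were incubated at 37 °C for 20 h with 2-fold serial dilutions of compound in growth medium. The MIC was taken as the lowest concentration inhibiting growth.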

The subject of assay [7] is Enterococcus faecalis. Briefly: Antimicrobial activity against vancomycin-sensitive Enterococcus faecalis CL8516 after 20 hrs. The assay is classed as functional. The procedure, abridged: as §2
Assay [8] deals with Escherichia coli. The assay can be described thus: Antimicrobial activity against wild type Escherichia coli after 20 hrs. Format: functional. The procedure, abridged: as §2

Structures are written as SMILES. In brackets after ≈: the same amount, converted by molar mass. Some results are limits rather than exact numbers.

Consider `C/C=C/C/C=C/CCC(=O)[C@H]1O[C@H]1C(N)=O` [CERULENIN], for which, in assay [1], the Activity turned out to be 32 µg/mL. Moreover, the IC50 (in general, the concentration needed to halve the response being measured) in assay [2] was found to be 1.5 µg/mL (≈ 6.72 µM). Also, in assay [3], inhibition of growth (MIC) required 64 µg/mL (≈ 287 µM).
Consider `CCC(O)C#CC#CC=C=CCCCCC(=O)O` (configuration not stated) [PHOMALLENIC ACID A], for which the minimal inhibitory concentration (MIC) (in general, the lowest concentration that inhibits growth of the organism) in assay [4] is above 250 µg/mL; in assay [5] it was 250 µg/mL (≈ 1010 µM); in assay [6], 31.3 µg/mL (≈ 127 µM); in assay [7] it was above 250 µg/mL; in assay [8] it was above 250 µg/mL; in assay [3] it was 250 µg/mL (≈ 1010 µM). For the same compound, the Activity in assay [1] is 0.63 µg/mL. In assay [2], the IC50 amounted to 22 µg/mL (≈ 89.3 µM).
`CCCC#CC#CC=C=CCCCCCCC(=O)O` [PHOMALLENIC ACID B]: the MIC in assay [4] is above 100 µg/mL; in assay [5], 12.5 µg/mL (≈ 48.4 µM); in assay [6] it was 25 µg/mL (≈ 96.8 µM); in assay [7] it was above 100 µg/mL; in assay [8], above 100 µg/mL; in assay [3], 7.8 µg/mL (≈ 30.2 µM). Moreover, the Activity in assay [1] is 0.31 µg/mL. Further, the half-maximal inhibitory concentration (IC50) in assay [2] was 3.4 µg/mL (≈ 13.2 µM).
Turning to `CCCC#CC#CC=C=CCCCCCCCC(=O)O` [PHOMALLENIC ACID C], the MIC in assay [4] is above 100 µg/mL; in assay [5], 3.9 µg/mL (≈ 14.3 µM); in assay [6], 12.5 µg/mL (≈ 45.9 µM); in assay [7], above 100 µg/mL; in assay [8] it was above 100 µg/mL; in assay [3], 3.9 µg/mL (≈ 14.3 µM). In assay [1], the Activity was 0.15 µg/mL. For the same compound, in assay [2], the IC50 was determined as 0.77 µg/mL (≈ 2.83 µM).
As to `C=C/C(C)=C/[C@@]1(C)SC(=O)C(C)=C1O` [THIOLACTOMYCIN], the minimal inhibitory concentration (MIC) in assay [4] was above 250 µg/mL; in assay [5], 64 µg/mL (≈ 304 µM); in assay [6], above 250 µg/mL; in assay [7], above 250 µg/mL; in assay [8] it was above 250 µg/mL.

For the origin of these results see ChEMBL document CHEMBL1157291, “Discovery of bacterial fatty acid synthase inhibitors from a Phoma species as antimicrobial agents using a new antisense-based strategy” (J Nat Prod, 2006).
